Consider 10 molecules from ChEMBL document CHEMBL1287707, “Virtual screening against nuclear factor κB (NF-κB) of a focus library: Identification of bioactive furocoumarin derivatives inhibiting NF-κB dependent biological functions involved in cystic fibrosis” (Bioorg Med Chem, 2010).

Calls of active or inactive are those of the source. The rule behind the calls is not given here.

For one experiment, the target named is T1, Nuclear factor NF-kappa-B p105 subunit (Homo sapiens, UniProt P19838).
T1 sequence (P19838 whole entry): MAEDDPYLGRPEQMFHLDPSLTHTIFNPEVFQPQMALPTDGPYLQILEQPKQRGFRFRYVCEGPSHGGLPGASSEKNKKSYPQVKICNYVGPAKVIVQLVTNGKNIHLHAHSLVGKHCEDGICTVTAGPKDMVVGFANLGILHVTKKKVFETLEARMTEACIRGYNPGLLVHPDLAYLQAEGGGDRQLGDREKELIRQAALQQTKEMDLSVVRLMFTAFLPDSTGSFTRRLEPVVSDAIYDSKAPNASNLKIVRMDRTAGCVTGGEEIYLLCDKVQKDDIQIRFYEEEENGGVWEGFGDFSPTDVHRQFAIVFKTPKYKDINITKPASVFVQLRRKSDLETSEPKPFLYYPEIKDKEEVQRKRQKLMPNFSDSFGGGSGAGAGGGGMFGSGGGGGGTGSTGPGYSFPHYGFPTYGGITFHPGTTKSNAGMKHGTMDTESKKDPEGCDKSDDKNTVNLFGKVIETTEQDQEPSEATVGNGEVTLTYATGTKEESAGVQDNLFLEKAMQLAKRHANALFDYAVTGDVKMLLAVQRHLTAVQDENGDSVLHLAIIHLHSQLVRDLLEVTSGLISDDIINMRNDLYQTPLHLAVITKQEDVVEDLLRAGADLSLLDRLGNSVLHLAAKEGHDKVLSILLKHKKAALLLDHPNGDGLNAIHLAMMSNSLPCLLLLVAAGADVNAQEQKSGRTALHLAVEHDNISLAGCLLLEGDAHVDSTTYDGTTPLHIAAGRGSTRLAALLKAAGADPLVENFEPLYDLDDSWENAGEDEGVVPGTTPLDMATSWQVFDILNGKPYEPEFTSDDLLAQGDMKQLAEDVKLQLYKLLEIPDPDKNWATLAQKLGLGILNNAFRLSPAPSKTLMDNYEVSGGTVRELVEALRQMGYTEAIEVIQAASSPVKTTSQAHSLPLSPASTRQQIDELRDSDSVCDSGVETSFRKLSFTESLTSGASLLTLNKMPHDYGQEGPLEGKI
Put plainly: Inhibition of NF-KB p50 subunit/DNA interaction after 20 mins by EMSA. The method in brief: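 Recombinant human NF-κB p50 (10 ng) was preincubated 20 min at room temperature with varied compound concentrations in buffer TF with 5% glycerol and 1 mM DTT. 0.25 ng 32P-labelled double-stranded NF-κB site oligo was added for a further 20 min. Complexes were resolved on 6% PAGE in 0.25X TBE and detected by autoradiography. IC50 is the concentration giving 50% inhibition of binding.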
A general note: In EMSA bound probe runs differently from free probe, usually more slowly.
In general, IC50 refers to the midpoint of a concentration-inhibition curve. A high value points to weaker potency in that assay. In turn, `COc1ccc(C(=O)c2oc3ccc4c(C)cc(=O)oc4c3c2-c2ccccc2)cc1` had an IC50 of 60 µM.

Regarding `O=c1cc(-c2ccccc2)c2cc3c(-c4ccc5c(c4)OCO5)coc3cc2o1`, the IC50 came to 20 µM.

In turn, `COCCNc1oc2c(c1-c1cc(OC)c(OC)c(OC)c1)c(=O)oc1c(C)cccc12` registered an IC50 of 40 µM.

The molecule `O=c1ccc2ccc3occc3c2o1` [ANGELICIN] yielded an IC50 of 2500 µM.

The molecule `O=c1c(Br)cc2c(-c3ccccc3S(=O)(=O)O)c3cc(Br)c(O)c(O)c3oc-2c1O` [BROMOPYROGALLOL RED] returned an IC50 of 30 µM. Against the preceding molecule, the IC50 is about 83-fold lower.

Take `Cc1cc(=O)oc2cc(O)ccc12` [HYMECROMONE]: it took 200 µM to reach half-maximal inhibition (IC50).

The molecule `O=c1ccc2c(-c3ccccc3S(=O)(=O)O)c3ccc(O)c(O)c3oc-2c1O` [PYROGALLOL RED] returned an IC50 of 10 µM. This IC50 lies about 20-fold lower than the previous one.

`O=C(O)c1ccc(COc2cc(O)cc3oc(=O)c4c(c23)CCC4)cc1`: the 50% inhibitory concentration (IC50) turned out to be 5000 µM.

In turn, `O=c1ccc2cc3ccoc3cc2o1` [PSORALEN] had an IC50 of 3000 µM.

The molecule `O=C(O)/C=C/c1ccccc1O` [O-COUMARIC ACID] had an IC50 of 50 µM.

For the next experiment, the system named is IB3-1. The experiment can be described thus: Antiinflammatory activity in Pseudomonas aeruginosa PAO1 infected human IB3-1 cells assessed as inhibition of IL8 gene expression at 10 uM after 4 hrs by RT-PCR analysis. The class given is functional, cell-based. The method in brief: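 IB3-1 CF bronchial cells (ΔF508/W1282X) were grown in LHC-8 with 5% FBS, seeded at 200,000 cells/cm2, and serum-starved 18 h. Cells were then preincubated overnight with compound at 10 µM and infected with PAO1 at 30–100 CFU/cell for 4 h at 37 °C. Total RNA was reverse-transcribed and IL-8 mRNA quantified by RT-qPCR.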
With `COc1ccc(C(=O)c2oc3ccc4c(C)cc(=O)oc4c3c2-c2ccccc2)cc1`, the outcome was Active.

For `COCCNc1oc2c(c1-c1cc(OC)c(OC)c(OC)c1)c(=O)oc1c(C)cccc12`, the result was Active.
